Measured values: the RNAGym collection of RNA variant scans (doi:10.1126/science.aae0568)
Variants at the floor of the assay were thinned out.

B1: tRNA (parent)
chain: GUUCCGUUGGCGUAAUGGUAACGCGUCUCCCUCCUAAGGAGAAGACUGCGGGUUCGAGUCCCGUACGGAACG

Variants of: B1
Assay: yeast fitness relative to wild type (ratio to wild type); higher = fitter; tRNA-Arg(CCU), competitive growth, 37 C, YPD
In short: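 Changes in genotype frequencies gave Darwinian fitness relative to wild type. Frequencies were read by 100-nucleotide paired-end sequencing of gene amplicons before and after pooled Saccharomyces cerevisiae strains, carrying tRNA-Arg(CCU) gene variants at the native locus, were competed in YPD at 37°C for 24 hours in six replicates. A genotype was kept only with ≥ 100 starting reads, and estimates < 0.5 were set to 0.5.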

Variant	yeast fitness
A14C C22G A37C	≤ 0.5
A14C C22G U26G C55A A65G	≤ 0.5
U13C U16C A57G G68A A69G	≤ 0.5
A14C C27G C46G A65G C66U	≤ 0.5
A14C A20U G25C A43C C66U	≤ 0.5
A14C C30A A69U	≤ 0.5
A14C A40C G41C C55A A70U	≤ 0.5
A14C A45C C49G U54C C66U	≤ 0.5
U13G A42G	0.733
U13G C24U A36G U47C G50A	0.518
U13G G25A U59C	0.681
A14C C24U C31U U53C C61G	≤ 0.5
U13C C31U A57G U64A C66A A69C	≤ 0.5
U13C U19C U26C C31A C61G	≤ 0.5
U13C G23C A36C G39A	0.611
A14C C22U C24U U53A	≤ 0.5
U13C G23A G63A A70U	0.527
U13C C27G	0.544
U13C G44C G58A G68A	0.572
U13G C22U C31A C55U G63A A69C	≤ 0.5
U13C C27U A69U A70C	≤ 0.5
U13G G38A	0.781
U13G A37C	0.65
A14C A15G	0.675

Variant	yeast fitness
U13G C29U G48A G56A	0.55
U13G A20U A42G U59A A65G	≤ 0.5
U13C U16A A57U	≤ 0.5
U13G A65G C66A	≤ 0.5
A14C C22G G63A	0.642
U13G U28G A57U A65C A69C	≤ 0.5
A14C A57U C61U	≤ 0.5
A14C A42U C55G	≤ 0.5
U13C C29G A36G G41A G48C A57U	≤ 0.5
A14C C29U C33G	0.527
A14C A43G U59C C62A	≤ 0.5
A14C G17C	0.622
A14C C22A U59C C62A	≤ 0.5
U13C C31U G50C	≤ 0.5
U13C G25A C33G G41C C61G A65U	≤ 0.5
A14C G17C C60U	≤ 0.5
U13G U16C A42U G44A C49A	≤ 0.5
A14C A42C U47C	≤ 0.5
A14C A36U G38A A65C	≤ 0.5
U13G C31A	0.833
A14C G18C A65U G68C	≤ 0.5
A14C A20G G23A C29U U35C C55G	≤ 0.5
U13C G51C C66A	≤ 0.5
U13C C55G	0.645

Variant	yeast fitness
A14C C30U G41C A69U	≤ 0.5
U13C U28G U54A C62A	0.624
A14C C29U A36G A45U A70G	0.548
A14C C29U A36G A45U A70U	≤ 0.5
U13G A65C A70G	0.619
U13C G52A A69U	0.689
A14C G17C U26A G41C	≤ 0.5
A14C A15C C34G A43C C49A	0.627
A14C C33U	0.64
U13G A40U	0.945
A14C C24U A57G C60U G68C	≤ 0.5
A14C C31G C62A A65U C66U	0.506
U13G A21G	0.895
U13G A21C	0.611
U13G A42C U64C	0.715
A14C A21U C24A A37U A45U	≤ 0.5
U13C C33U A45G G50A C66A G68A A70U	≤ 0.5
A14C C34G A43U C62A	0.716
A14C C22G G25C G44A C61G	0.543
U13C G23C A36C G39A A43G	≤ 0.5
A14C G18C C29U A65C	≤ 0.5
U13G C60U	0.747
U13C U53A	0.674
U13C U53C	0.727

Variant	yeast fitness
A14C A15G A42G	0.738
A14C A42U G44C	≤ 0.5
A14C A40C G68A	≤ 0.5
U13G C61U A70G	0.618
U13C G17A A43U	0.523
U13C G67U	0.719
U13C G67C	0.771
U13C G67A	0.848
A14C C30U G58A	≤ 0.5
A14C C34G A57U	0.518
U13C C30G C31A	≤ 0.5
U13C C49A	0.795
U13G A45C G48A	0.898
A14C C22A C46A U64C	≤ 0.5
A14C A21C C46A	0.604
U13G U16A C24U G44A C49G	≤ 0.5
A14C C24U A36G	0.591
U13G U32C C33U C62U A65G	≤ 0.5
U13G C22G G63C G67A	≤ 0.5
U13G A40G U47C A69U	0.653
A14C C24A G52A U53A A57C	0.5
U13C C31U C55G G67C	≤ 0.5
A14C A20C	0.533
U13G A21U C22G U26C U35A A65G A70C	≤ 0.5

Variant	yeast fitness
U13G A45U C55G	≤ 0.5
U13C G38C	0.644
U13C C31A C55A	0.565
A14C A36G C62U	≤ 0.5
A14C A36G C62A	≤ 0.5
U13G C31U U35A	0.51
A14C A65G A69U	0.634
U13G C24A C46G G52A	≤ 0.5
U13G A43C U54A A57G	≤ 0.5
A14C A40U A43C	0.564
U13C G23C C29G A43U G50A A65C	≤ 0.5
U13C G63C	0.742
A14C C31U A36U	0.631
U13C U26A	0.982
U13C G25C C31G	0.877
A14C A57C	0.516
U13G U26G G52A	≤ 0.5
U13G C27A	0.628
A14C A45U A70G	0.561
U13C G18C	0.618
A14C C27G A69U	0.561
U13C G25C C61U	1.14
U13C C61U	0.928
U13G C30A	0.715

Variant	yeast fitness
A14C A43U C61U	≤ 0.5
U13G U28C	0.867
U13G U28G	0.59
A14C A15C A21U A57G	≤ 0.5
U13C U26C C27G C34U A37U A43G A45G C46U	≤ 0.5
U13G G44A A57U	0.617
A14C C30U A37C C62A	0.693
U13G A21U C22G U35A A65G	≤ 0.5
A14C C31U	0.706
U13C C62G	0.804
A14C C24U C31G A36U	0.664
U13G U32G A45G C49U A70U	≤ 0.5
U13C G58C	0.922
U13C G58A	0.891
A14C A21U A45C A57G	≤ 0.5
A14C C27U C46U A70G	≤ 0.5
U13G C31A U54C A57U	≤ 0.5
A14C G17A G68A	0.522
U13G A65U	0.896
A14C C33G A42C G48A C60U	≤ 0.5
A14C A36G A69C	≤ 0.5
U13C G52C U53A C55G A69U	≤ 0.5
A14C G18A G67U	≤ 0.5
U13G G63C	0.696

Variant	yeast fitness
U13G C24G A36C A40U G48A	0.525
U13G C24U G44A G58C	0.508
A14C C33G G44A C49A C55A	≤ 0.5
A14C C27U C55G A70U	0.613
U13C G41C	0.761
A14C C27A C31A	0.588
U13C G23C C62A	≤ 0.5
U13G G58C G67C	0.603
A14C C33A G41U C49U C66U	≤ 0.5
U13C G44A C49U	0.799
U13G A20U U53C C62U	≤ 0.5
A14C C29U A36G A45U	0.543
A14C A45U G50C G68C	≤ 0.5
U13G A20U A65C	0.594
U13G A36G G68C	≤ 0.5
A14C C61U C66G	0.522
U13C G41C A70C	0.566
U13C C33U	0.744
U13G G18C C30U C33G U47G	0.578
A14C A40C U64C	0.622
U13G U28G C61U	0.523
U13C U28A C62U C66A	≤ 0.5
U13G C30U U32C	0.686
